Results taken from ChEMBL document CHEMBL1130078, “Discovery of an orally active series of isoxazoline glycoprotein IIb/IIIa antagonists” (J Med Chem, 1997).
One block for each compound: values may come before it.

What was measured:
[1] = molecular target: T1, Integrin alpha-IIb/beta-3 (Homo sapiens, UniProt P05106+P08514); test: In vitro inhibition of ADP-induced platelet aggregation in human platelet rich plasma (hPRP); format: functional, cell-free
[2] = molecular target: T1, Integrin alpha-IIb/beta-3
[3] = system: Canis familiaris; test: Inhibition of ex vivo platelet aggregation after intravenous administration of bolus dose of 0.025 mg/kg to dog; format: functional; settings: Canis lupus familiaris
Method in brief: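 Dogs given an iv bolus. Ex vivo ADP (100 μM)-induced platelet aggregation measured in samples taken over 5 h.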

[4] = molecular target: T1, Integrin alpha-IIb/beta-3; remark: listed apart in the source
[5] = system: Rhesus monkey; test: Inhibition of ex vivo aggregation in 2 hr after oral dose of 0.3 mg/kg to rhesus monkey; format: functional, Cercopithecidae; settings: Macaca mulatta
Method in brief: (§1)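 Rhesus monkeys of either sex, 8–15 years, 6–10 kg, at least two animals/sex per dose, n = 8. Oral gavage by feeding tube of a solution in 0.9% saline (0.5 mL/kg), then water flush. Blood was drawn at various time points from the femoral or saphenous vein into citrate for ex vivo ADP (100 μM)-induced aggregation.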

[6] = system: Rhesus monkey; test: Inhibition of ex vivo aggregation over 12 hr after oral dose of 0.3 mg/kg to rhesus monkey; format: functional, Cercopithecidae; settings: Macaca mulatta; method in brief: as §1
[7] = system: Canis familiaris; test: Inhibition of platelet aggregation for 12 hr after oral dose of 0.3-0.4 mg/kg to dog; format: functional, Canis lupus familiaris
Method in brief: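 Dogs dosed orally at 0.1–0.4 mg/kg; ex vivo ADP (100 μM)-induced platelet aggregation followed over time up to 12 h, n = 4.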

T1 sequence (P05106 27-788 limits assumed): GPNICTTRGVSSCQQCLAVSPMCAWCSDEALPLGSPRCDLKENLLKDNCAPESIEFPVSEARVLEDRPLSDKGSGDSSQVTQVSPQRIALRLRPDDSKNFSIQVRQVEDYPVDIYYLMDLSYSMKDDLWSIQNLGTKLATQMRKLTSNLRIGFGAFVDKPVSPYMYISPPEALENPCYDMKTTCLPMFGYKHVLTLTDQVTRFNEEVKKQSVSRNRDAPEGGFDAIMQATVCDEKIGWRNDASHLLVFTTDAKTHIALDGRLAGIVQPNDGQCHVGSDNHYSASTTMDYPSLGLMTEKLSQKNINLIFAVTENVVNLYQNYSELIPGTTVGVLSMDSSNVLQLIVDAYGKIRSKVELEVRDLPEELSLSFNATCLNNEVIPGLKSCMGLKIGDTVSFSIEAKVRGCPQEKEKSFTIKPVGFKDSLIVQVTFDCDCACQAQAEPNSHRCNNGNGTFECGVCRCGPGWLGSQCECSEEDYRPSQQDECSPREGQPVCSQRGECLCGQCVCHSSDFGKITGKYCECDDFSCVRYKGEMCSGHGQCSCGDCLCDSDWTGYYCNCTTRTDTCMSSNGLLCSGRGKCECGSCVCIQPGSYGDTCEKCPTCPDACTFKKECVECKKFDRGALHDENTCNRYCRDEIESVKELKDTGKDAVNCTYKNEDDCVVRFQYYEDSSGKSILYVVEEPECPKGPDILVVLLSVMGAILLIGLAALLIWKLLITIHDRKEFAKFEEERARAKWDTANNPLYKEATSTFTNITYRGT
T1 sequence (P08514 32-887 limits assumed): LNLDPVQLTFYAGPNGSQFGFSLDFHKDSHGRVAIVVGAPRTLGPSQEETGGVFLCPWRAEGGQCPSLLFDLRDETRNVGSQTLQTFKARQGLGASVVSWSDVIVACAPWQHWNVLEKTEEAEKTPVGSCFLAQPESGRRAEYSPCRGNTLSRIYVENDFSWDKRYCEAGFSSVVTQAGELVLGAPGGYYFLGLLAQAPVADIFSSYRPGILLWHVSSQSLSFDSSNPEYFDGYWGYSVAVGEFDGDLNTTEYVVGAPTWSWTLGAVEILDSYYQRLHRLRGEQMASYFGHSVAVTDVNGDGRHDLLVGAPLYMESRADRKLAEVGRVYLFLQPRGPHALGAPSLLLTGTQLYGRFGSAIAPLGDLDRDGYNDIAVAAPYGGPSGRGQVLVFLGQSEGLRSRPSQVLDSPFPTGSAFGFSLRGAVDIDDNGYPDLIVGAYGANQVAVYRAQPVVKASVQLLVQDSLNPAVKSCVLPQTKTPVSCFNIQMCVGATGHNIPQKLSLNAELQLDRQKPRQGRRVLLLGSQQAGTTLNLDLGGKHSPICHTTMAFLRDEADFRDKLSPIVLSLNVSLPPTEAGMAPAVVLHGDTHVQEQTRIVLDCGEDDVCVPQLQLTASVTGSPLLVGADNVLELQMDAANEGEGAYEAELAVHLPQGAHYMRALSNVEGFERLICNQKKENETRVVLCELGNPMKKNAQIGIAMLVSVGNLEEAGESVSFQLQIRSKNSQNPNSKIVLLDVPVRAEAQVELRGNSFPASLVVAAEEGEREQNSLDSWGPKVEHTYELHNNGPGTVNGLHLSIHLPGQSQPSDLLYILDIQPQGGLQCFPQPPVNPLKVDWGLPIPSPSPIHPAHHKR
T1 sequence (P08514 891-1039 limits assumed): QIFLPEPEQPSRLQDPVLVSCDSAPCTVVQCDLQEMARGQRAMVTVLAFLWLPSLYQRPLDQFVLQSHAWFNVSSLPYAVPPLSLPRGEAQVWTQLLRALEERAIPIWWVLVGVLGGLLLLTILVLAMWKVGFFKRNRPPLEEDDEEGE

IC50 [1]: 240 nM
Structure (SMILES): N=C(N)c1ccc(C2=NOC(CC(=O)NCCC(=O)O)C2)cc1 (configuration not stated)

IC50 [2]: 11 nM | IC50 [4]: 0.25 nM
Structure (SMILES): CCCCOC(=O)N[C@@H](CNC(=O)C[C@H]1CC(c2ccc(C(=N)N)cc2)=NO1)C(=O)O
inhibition in vivo at 0.025 mg/kg [3]: 90%

Structure (SMILES): CCCCOC(=O)N[C@@H](CNC(=O)CC1CC(c2ccc(C(=N)N)cc2)=NO1)C(=O)OC.Cl (some centres not stated)
inhibition in vivo at 0.3 mg/kg [5]: 90% | inhibition in vivo at 0.3 mg/kg [6]: 60% | Inhibition [7]: >60%
